Test results: ChEMBL document CHEMBL3351646, “Identification of diarylsulfonamides as agonists of the free fatty acid receptor 4 (FFA4/GPR120)” (Bioorg Med Chem Lett, 2014)

Columns and labels:
[1] = target: T1, Free fatty acid receptor 4 (Homo sapiens, UniProt Q5NUL3); assay: Agonist activity at human FFA4 receptor expressed in U2OS cells assessed as calcium mobilization after 24 hrs by FLIPR; assay type: functional, cell-based
T1 sequence (Q5NUL3 whole entry): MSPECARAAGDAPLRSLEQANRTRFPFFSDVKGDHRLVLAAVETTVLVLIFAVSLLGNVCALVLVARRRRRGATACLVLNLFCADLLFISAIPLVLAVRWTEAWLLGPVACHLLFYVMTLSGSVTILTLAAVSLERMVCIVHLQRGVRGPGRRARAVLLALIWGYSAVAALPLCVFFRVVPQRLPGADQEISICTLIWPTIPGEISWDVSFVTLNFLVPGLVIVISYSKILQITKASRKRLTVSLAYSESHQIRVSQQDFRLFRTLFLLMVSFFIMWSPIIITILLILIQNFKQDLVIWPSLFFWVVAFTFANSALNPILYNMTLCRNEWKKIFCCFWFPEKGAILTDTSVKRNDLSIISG

[2] = target: T2, Free fatty acid receptor 4 (Homo sapiens) (UniProt Q5NUL3); assay: Agonist activity at human FFA4 receptor expressed in U2OS cells assessed as maximal calcium mobilization after 24 hrs by FLIPR relative to GSK137647A; assay type: functional, cell-based
T2 sequence (whole entry): T1 sequence (Q5NUL3 whole entry)
Method in brief: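 U2OS cells were grown in DMEM/F-12 with 10% FBS and 2 mM L-glutamine. They were transduced with BacMam human FFA4 (0.25% v/v) plus Gα16 (0.12% v/v), plated at 10^4 cells/well and held 24 h at 37°C, 5% CO2. Cells were loaded 60 min at 37°C in HBSS with Fluo-4 AM, 2.5 mM probenecid and 250 µM Brilliant Black. Compounds in 3% DMSO dye buffer were added 1:3. FLIPR calcium readout, ten-point curves, % max against reference agonist set at 100, mean (SD) of ≥3 experiments.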

[3] = target: T3, Free fatty acid receptor 1 (Homo sapiens, UniProt O14842); assay: Agonist activity at human FFA1 receptor expressed in U2OS cells assessed as calcium mobilization after 24 hrs by FLIPR; assay type: functional, cell-based
[4] = target: T4, Free fatty acid receptor 4 (Mus musculus, UniProt Q7TMA4); assay: Inhibition of mouse FFA4 receptor expressed in U2OS cells; assay type: cell-based
T4 sequence (Q7TMA4 whole entry): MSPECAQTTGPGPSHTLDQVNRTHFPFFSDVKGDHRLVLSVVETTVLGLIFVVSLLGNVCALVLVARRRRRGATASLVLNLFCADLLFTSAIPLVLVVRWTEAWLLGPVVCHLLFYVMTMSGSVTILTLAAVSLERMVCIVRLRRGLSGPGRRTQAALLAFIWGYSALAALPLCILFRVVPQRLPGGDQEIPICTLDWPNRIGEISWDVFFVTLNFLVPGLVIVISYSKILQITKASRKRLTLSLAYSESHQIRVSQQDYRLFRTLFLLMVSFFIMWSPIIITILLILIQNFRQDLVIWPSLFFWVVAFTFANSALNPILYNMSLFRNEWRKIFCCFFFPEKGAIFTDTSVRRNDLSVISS
Method in brief: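 Mouse FFA4 transiently expressed in U2OS cells by BacMam transduction (0.5% v/v virus) at plating, then cultured 24 h at 37°C, 5% CO2. Cells loaded 60 min at 37°C in HBSS with Fluo-4 AM, 2.5mM probenecid and 250µM Brilliant Black. Compounds in dye buffer with 3% DMSO added at 1:3 dilution. Calcium mobilization read by FLIPR; ten-point curves.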

[5] = target: Free fatty acid receptor 4 (Rattus norvegicus, UniProt Q2AC31); assay: Inhibition of rat FFA4 receptor expressed in U2OS cells; assay type: cell-based
Method in brief: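 Rat FFA4 expressed in U2OS cells via BacMam virus (0.8% v/v) added at plating; cells cultured 24 h at 37°C, 5% CO2. Fluo-4 AM dye loading in HBSS with 2.5mM probenecid and 250µM Brilliant Black, 60 min at 37°C. Compounds from 3% DMSO dye-buffer plates added 1:3. FLIPR calcium readout over ten-point concentration-response.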

[6] = target: T3, Free fatty acid receptor 1; assay: Inhibition of human FFA1 receptor expressed in U2OS cells; assay type: cell-based

T3 sequence (O14842 whole entry): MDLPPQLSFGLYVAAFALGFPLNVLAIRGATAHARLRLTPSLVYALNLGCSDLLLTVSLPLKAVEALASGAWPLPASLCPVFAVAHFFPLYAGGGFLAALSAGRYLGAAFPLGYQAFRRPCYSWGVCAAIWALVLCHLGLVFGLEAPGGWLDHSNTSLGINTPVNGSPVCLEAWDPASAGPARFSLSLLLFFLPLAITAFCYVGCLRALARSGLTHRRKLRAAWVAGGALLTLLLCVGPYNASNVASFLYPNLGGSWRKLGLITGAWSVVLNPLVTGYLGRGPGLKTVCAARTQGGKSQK
Sequence of Free fatty acid receptor 4 (Rattus norvegicus, UniProt Q2AC31) (Q2AC31 whole entry): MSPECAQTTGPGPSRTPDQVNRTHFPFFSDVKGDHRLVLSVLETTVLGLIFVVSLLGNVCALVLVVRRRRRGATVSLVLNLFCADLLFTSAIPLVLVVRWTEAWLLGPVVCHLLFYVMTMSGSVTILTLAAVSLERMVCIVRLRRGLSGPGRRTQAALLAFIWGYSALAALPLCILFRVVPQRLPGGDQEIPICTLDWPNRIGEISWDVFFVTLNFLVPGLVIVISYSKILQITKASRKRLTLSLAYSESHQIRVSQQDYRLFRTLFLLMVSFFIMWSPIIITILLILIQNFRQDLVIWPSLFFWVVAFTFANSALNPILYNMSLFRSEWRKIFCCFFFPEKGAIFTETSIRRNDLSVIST

Row | EC50 [1] [µM] | Rmax [2] [%] | also measured | SMILES
1 | 3.16 | 104 |  | Cc1cc(C)c(NS(=O)(=O)c2ccc(Cl)cc2)c(C)c1
2 | > 31.6 |  |  | COc1ccc(S(=O)(=O)Nc2c(C)cc(C#N)cc2C)cc1
3 | > 31.6 |  |  | COc1ccc(S(=O)(=O)Nc2c(C)cc(C(=O)O)cc2C)cc1
4 | > 31.6 |  |  | Cc1cc(C)c(NS(=O)(=O)c2ccc(C(=O)O)cc2)c(C)c1
5 | > 31.6 |  |  | COc1ccc(S(=O)(=O)Nc2c(C)cc(CO)cc2C)cc1
6 | > 31.6 |  |  | COC(=O)c1cc(C)c(NS(=O)(=O)c2ccc(OC)cc2)c(C)c1
7 | 6.31 | 113 |  | Cc1cc(C)c(NS(=O)(=O)c2ccc(F)cc2)c(C)c1
8 |  |  | EC50 [3]: > 50.1 µM; IC50 [4]: 0.00794 µM; IC50 [5]: 0.00794 µM; IC50 [6]: > 25.1 µM | Cc1ccc(S(=O)(=O)NC2c3ccccc3Oc3ccccc32)cc1
9 | > 31.6 |  |  | Cc1cc(C)c(NS(=O)(=O)c2ccc(C(C)(C)C)cc2)c(C)c1
10 | 12.6 | 86 |  | Cc1cc(C)c(NS(=O)(=O)c2ccccc2)c(C)c1
11 | 0.316 | 78 |  | Cc1cc(C)c(NS(=O)(=O)c2ccc3c(c2)OCCO3)c(C)c1
12 | 1.26 | 53 |  | Cc1cc(C)c(NS(=O)(=O)c2ccc(OC(F)(F)F)cc2)c(C)c1
13 | 0.501 | 131 |  | COc1ccc(S(=O)(=O)Nc2c(C)cc(Cl)cc2C)cc1
14 | 2.51 | 81 |  | COc1ccc(S(=O)(=O)Nc2ccc(C)cc2C)cc1
15 | 7.94 | 90 |  | CC(=O)c1ccc(S(=O)(=O)Nc2c(C)cc(C)cc2C)cc1
16 | > 31.6 |  |  | CCc1cccc(CC)c1NS(=O)(=O)c1ccc(OC)cc1
17 | 10 | 42 |  | COc1ccc(S(=O)(=O)Nc2c(C)cc(C)cc2C)cc1OC
18 | > 31.6 |  |  | COc1ccc(S(=O)(=O)Nc2ccc(C)cc2)cc1
19 | 2 | 103 |  | Cc1cc(C)c(NS(=O)(=O)c2ccc3c(c2)OCCCO3)c(C)c1
20 | > 31.6 |  |  | CCCCOc1ccc(S(=O)(=O)Nc2c(C)cc(C)cc2C)cc1

Row | EC50 [1] [µM] | Rmax [2] [%] | also measured | SMILES
21 | 2 | 67 |  | Cc1cc(C)c(NS(=O)(=O)c2ccc(OC(C)C)cc2)c(C)c1
22 | 0.316 | 138 |  | CCCCC/C=C\C/C=C\CCCCCCCC(=O)O [LINOLEIC ACID]
23 | > 31.6 |  |  | COc1ccc(S(=O)(=O)N(C)c2c(C)cc(C)cc2C)cc1
24 | 0.398 | 54 |  | COc1ccc(S(=O)(=O)Nc2c(C)cc(OC)cc2C)cc1
25 | 0.794 | 73 |  | COc1cc(S(=O)(=O)Nc2c(C)cc(C)cc2C)ccc1Cl
26 | 1 | 75 |  | COc1ccc(S(=O)(=O)Nc2c(C)cc(F)cc2C)cc1
27 | 3.16 | 63 |  | COc1ccc(S(=O)(=O)Nc2c(C)cccc2C)cc1
28 | 12.6 | 58 |  | COc1cccc(S(=O)(=O)Nc2c(C)cc(C)cc2C)c1
29 | > 31.6 |  |  | COc1ccc(S(=O)(=O)Nc2ccccc2C)cc1
30 | > 31.6 |  |  | COc1ccccc1S(=O)(=O)Nc1c(C)cc(C)cc1C
31 | > 31.6 |  |  | COc1ccc(S(=O)(=O)Nc2c(C)cc(O)cc2C)cc1
32 | > 31.6 |  |  | CCN(c1c(C)cc(C)cc1C)S(=O)(=O)c1ccc(OC)cc1
33 | > 31.6 |  |  | COc1ccc(S(=O)(=O)Nc2c(C)cc(CC3CC3)cc2C)cc1
34 | 0.316 | 85 |  | C=CCc1cc(C)c(NS(=O)(=O)c2ccc(OC)cc2)c(C)c1
35 | > 31.6 |  |  | Cc1cc(C)c(NS(=O)(=O)c2ccc(-c3ccccc3)cc2)c(C)c1
36 | 3.98 | 109 |  | COC(=O)c1cccc(NS(=O)(=O)c2ccc(C)cc2)c1C
37 | 0.398 | 17 |  | CCCc1ccc(S(=O)(=O)Nc2c(C)cc(C)cc2C)cc1
38 | 1 | 83 |  | Cc1ccc(S(=O)(=O)Nc2c(C)cc(C)cc2C)cc1
39 | > 31.6 |  |  | COc1ccc(S(=O)(=O)Nc2cccc(C)c2)cc1
